Assays:
[1] = target: T1, 4EHP used for ITC, wild type (human, UniProt O60573 1-245); assay: ITC
T1 sequence: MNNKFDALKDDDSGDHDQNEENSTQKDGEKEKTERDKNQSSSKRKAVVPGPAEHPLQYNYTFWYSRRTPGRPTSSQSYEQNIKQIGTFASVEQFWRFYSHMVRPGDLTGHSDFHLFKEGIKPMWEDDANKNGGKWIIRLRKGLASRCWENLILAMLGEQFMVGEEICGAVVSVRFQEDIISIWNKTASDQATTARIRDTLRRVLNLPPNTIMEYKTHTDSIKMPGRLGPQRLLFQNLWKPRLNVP

[2] = target: T2, 4EHP S99N used for ITC (human, UniProt O60573 1-245, S99N); assay: ITC
T2 sequence: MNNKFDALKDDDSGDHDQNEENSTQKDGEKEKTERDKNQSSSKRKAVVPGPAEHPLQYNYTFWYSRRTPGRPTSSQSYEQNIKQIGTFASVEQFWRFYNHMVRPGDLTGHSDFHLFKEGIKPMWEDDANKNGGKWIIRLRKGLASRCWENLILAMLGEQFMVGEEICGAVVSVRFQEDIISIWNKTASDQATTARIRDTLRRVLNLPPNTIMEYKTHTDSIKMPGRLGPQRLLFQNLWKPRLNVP

[3] = target: T3, 4EHP-His6 (residues A52–F234), RE-LL mutant, of the competition assays (human, UniProt O60573 52-234, R103L | E149L); assay: pull-down
T3 sequence: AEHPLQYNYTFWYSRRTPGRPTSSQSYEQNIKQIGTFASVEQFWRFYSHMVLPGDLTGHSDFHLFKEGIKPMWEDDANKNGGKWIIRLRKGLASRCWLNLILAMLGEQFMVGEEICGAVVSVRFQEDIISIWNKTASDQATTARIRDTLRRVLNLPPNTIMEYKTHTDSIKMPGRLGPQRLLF

[4] = test system: 4EHP; assay: Pull-down / coimmunoprecipitation with 4EHP in HEK293T cell lysates; assay type: binding, human; conditions: Western blot; for interaction with 4EHP in cells, overexpressed binding partner: HEK293T cells, GFP-tagged protein and V5-SBP-4EHP
In short: (§1)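 Streptavidin-bead pull-down from RNase A-treated HEK293T lysates of cells expressing V5-SBP-tagged 4EHP or eIF4E (wild type or mutants). Co-bound endogenous GYF2, 4E-T and 4E-BP1 were probed; for 4EHP, co-expressed GFP-4E-BP1 was also probed, with V5-SBP-MBP as negative control. Inputs and bound fractions were analysed by Western blot with anti-V5, anti-GFP, anti-GYF2 and other antibodies, using ECL detection.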

[5] = test system: eIF4E; assay: Pull-down / coimmunoprecipitation with eIF4E in HEK293T cell lysates; assay type: binding, human; conditions: streptavidin pull-down, Western blot
In short: as §1

[6] = test system: endogenous GYF2; assay: Pull-down of GYF2 by tagged 4EHP in HEK293T cells; assay type: binding, human; conditions: Western blot
In short: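 Streptavidin pull-downs used HEK293T lysates containing RNase A and expressed V5-SBP-4EHP, wild type or mutants. V5-SBP-MBP was the negative control. Inputs (1–1.5%) and bound fractions (up to 30% for GYF2) were analysed by Western blot with anti-V5 and anti-GYF2 antibodies, using ECL detection.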

B1: GYF2 C+L+NC peptide, ITC (peptide)
chain: KYKLADYRYGREEMLALFLKDNKIPSDLLDKEFLPILQ
Kd [1]: 14 nM

B2: 4E-BP1 peptide, ITC (peptide)
chain: TRIIYDRKFLMECRNSPVTKTPPRDLPTIPGVTS
Kd [1]: 55 nM
Kd [2]: 4 nM

B3: 4E-BP1 peptide (residues T50–S83) with C-terminal GB1 tag, of the competition assays (domain or fragment)
chain: TRIIYDRKFLMECRNSPVTKTPPRDLPTIPGVTS
binding result [3]: binds

B4: 4E-T: Hs 4E-T Q9NRA8, full-length (1–985) (protein)
chain: MDRRSMGETESGDAFLDLKKPPASKCPHRYTKEELLDIKELPHSKQRPSCLSEKYDSDGVWDPEKWHASLYPASGRSSPVESLKKELDTDRPSLVRRIVDPRERVKEDDLDVVLSPQRRSFGGGCHVTAAVSSRRSGSPLEKDSDGLRLLGGRRIGSGRIISARTFEKDHRLSDKDLRDLRDRDRERDFKDKRFRREFGDSKRVFGERRRNDSYTEEEPEWFSAGPTSQSETIELTGFDDKILEEDHKGRKRTRRRTASVKEGIVECNGGVAEEDEVEVILAQEPAADQEVPRDAVLPEQSPGDFDFNEFFNLDKVPCLASMIEDVLGEGSVSASRFSRWFSNPSRSGSRSSSLGSTPHEELERLAGLEQAILSPGQNSGNYFAPIPLEDHAENKVDILEMLQKAKVDLKPLLSSLSANKEKLKESSHSGVVLSVEEVEAGLKGLKVDQQVKNSTPFMAEHLEETLSAVTNNRQLKKDGDMTAFNKLVSTMKASGTLPSQPKVSRNLESHLMSPAEIPGQPVPKNILQELLGQPVQRPASSNLLSGLMGSLEPTTSLLGQRAPSPPLSQVFQTRAASADYLRPRIPSPIGFTPGPQQLLGDPFQGMRKPMSPITAQMSQLELQQAALEGLALPHDLAVQAANFYQPGFGKPQVDRTRDGFRNRQQRVTKSPAPVHRGNSSSPAPAASITSMLSPSFTPTSVIRKMYESKEKSKEEPASGKAALGDSKEDTQKASEENLLSSSSVPSADRDSSPTTNSKLSALQRSSCSTPLSQANRYTKEQDYRPKATGRKTPTLASPVPTTPFLRPVHQVPLVPHVPMVRPAHQLHPGLVQRMLAQGVHPQHLPSLLQTGVLPPGMDLSHLQGISGPILGQPFYPLPAASHPLLNPRPGTPLHLAMVQQQLQRSVLHPPGSGSHAAAVSVQTTPQNVPSRSGLPHMHSQLEHRPSQRSSSPVGLAKWFGSDVLQQPLPSMPAKVISVDELEYRQ
interaction with 4EHP in cell lysates, endogenous binding partner ([4]; HEK293T cell lysates, streptavidin pull-down): interacted with both eIF4E and 4EHP
interaction with eIF4E in cell lysates [5]: interacted with both eIF4E and 4EHP

B5: GYF2 A1*: GYF2 P78D, L79A; auxiliary site 1 mutant (protein, UniProt Q6Y7W6 2-1299, looked up, variant P78D L79A)
GRB10-interacting GYF protein …: AAETQTLNFGPEWLRALSSGGSITSPPLSPALPKYKLADYRYGREEMLALFLKDNKIPSDLLDKEFLPILQEEPLPDAALVPFTEEEQRNFSMSVNSAAVLRLTGRGGGGTVVGAPRGRSSSRGRGRGRGECGFYQRSFDEVEGVFGRGGGREMHRSQSWEERGDRRFEKPGRKDVGRPNFEEGGPTSVGRKHEFIRSESENWRIFREEQNGEDEDGGWRLAGSRRDGERWRPHSPDGPRSAGWREHMERRRRFEFDFRDRDDERGYRRVRSGSGSIDDDRDSLPEWCLEDAEEEMGTFDSSGAFLSLKKVQKEPIPEEQEMDFRPVDEGEECSDSEGSHNEEAKEPDKTNKKEGEKTDRVGVEASEETPQTSSSSARPGTPSDHQSQEASQFERKDEPKTEQTEKAEEETRMENSLPAKVPSRGDEMVADVQQPLSQIPSDTASPLLILPPPVPNPSPTLRPVETPVVGAPGMGSVSTEPDDEEGLKHLEQQAEKMVAYLQDSALDDERLASKLQEHRAKGVSIPLMHEAMQKWYYKDPQGEIQGPFNNQEMAEWFQAGYFTMSLLVKRACDESFQPLGDIMKMWGRVPFSPGPAPPPHMGELDQERLTRQQELTALYQMQHLQYQQFLIQQQYAQVLAQQQKAALSSQQQQQLALLLQQFQTLKMRISDQNIIPSVTRSVSVPDTGSIWELQPTASQPTVWEGGSVWDLPLDTTTPGPALEQLQQLEKAKAAKLEQERREAEMRAKREEEERKRQEELRRQQEEILRRQQEEERKRREEEELARRKQEEALRRQREQEIALRRQREEEERQQQEEALRRLEERRREEEERRKQEELLRKQEEEAAKWAREEEEAQRRLEENRLRMEEEAARLRHEEEERKRKELEVQRQKELMRQRQQQQEALRRLQQQQQQQQLAQMKLPSSSTWGQQSNTTACQSQATLSLAEIQKLEEERERQLREEQRRQQRELMKALQQQQQQQQQKLSGWGNVSKPSGTTKSLLEIQQEEARQMQKQQQQQQQHQQPNRARNNTHSNLHTSIGNSVWGSINTGPPNQWASDLVSSIWSNADTKNSNMGFWDDAVKEVGPRNSTNKNKNNASLSKSVGVSNRQNKKVEEEEKLLKLFQGVNKAQDGFTQWCEQMLHALNTANNLDVPTFVSFLKEVESPYEVHDYIRAYLGDTSEAKEFAKQFLERRAKQKANQQRQQQQLPQQQQQQPPQQPPQQPQQQDSVWGMNHSTLHSVFQTNQSNNQQSNFEAVQSGKKKKKQKMVRADPSLLGFSVNASSERLNMGEIETLDDY
interaction with 4EHP in cells, overexpressed binding partner [4]: did not affect binding to overexpressed 4EHP in human cells

B6: GYF1 A2+3*: GYF1 E86A, N95F; auxiliary site 2 mutant (listed as A2*) (protein, UniProt O75420 1-1035, looked up, variant E86A N95F)
GRB10-interacting GYF protein …: MAAETLNFGPEWLRALSGGGSVASPPPSPAMPKYKLADYRYGREEMLALYVKENKVPEELQDKEFAAVLQDEPLQPLALEPLTEEAQRNFSLSVFSVAVLRLMGKGAGPPLAGTSRGRGSTRSRGRGRGDSCFYQRSIEEGDGAFGRSPREIQRSQSWDDRGERRFEKSARRDGARCGFEEGGAGPRKEHARSDSENWRSLREEQEEEEEGSWRLGAGPRRDGDRWRSASPDGGPRSAGWREHGERRRKFEFDLRGDRGGCGEEEGRGGGGSSHLRRCRAPEGFEEDKDGLPEWCLDDEDEEMGTFDASGAFLPLKKGPKEPIPEEQELDFQGLEEEEEPSEGLEEEGPEAGGKELTPLPPQEEKSSSPSPLPTLGPLWGTNGDGDETAEKEPPAAEDDIRGIQLSPGVGSSAGPPGDLEDDEGLKHLQQEAEKLVASLQDSSLEEEQFTAAMQTQGLRHSAAATALPLSHGAARKWFYKDPQGEIQGPFTTQEMAEWFQAGYFSMSLLVKRGCDEGFQPLGEVIKMWGRVPFAPGPSPPPLLGNMDQERLKKQQELAAAALYQQLQHQQFLQLVSSRQLPQCALREKAALGDLTPPPPPPPQQQQQQLTAFLQQLQALKPPRGGDQNLLPTMSRSLSVPDSGRLWDVHTSASSQSGGEASLWDIPINSSTQGPILEQLQLQHKFQERREVELRAKREEEERKRREEKRRQQQQEEQKRRQEEEELFRRKHVRQQELLLKLLQQQQAVPVPPAPSSPPPLWAGLAKQGLSMKTLLELQLEGERQLHKQPPPREPARAQAPNHRVQLGGLGTAPLNQWVSEAGPLWGGPDKSGGGSSGLGLWEDTPKSGGSLVRGLGLKNSRSSPSLSDSYSHLSGRPIRKKTEEEEKLLKLLQGIPRPQDGFTQWCEQMLHTLSATGSLDVPMAVAILKEVESPYDVHDYIRSCLGDTLEAKEFAKQFLERRAKQKASQQRQQQQEAWLSSASLQTAFQANHSTKLGPGEGSKAKRRALMLHSDPSILGYSLHGSSGEIESVDDY
interaction with 4EHP in cells, overexpressed binding partner [4]: did not affect binding to overexpressed 4EHP in human cells

B7: 4EHP S99N: 4EHP S99N; dorsal surface mutant (protein, UniProt O60573 1-245, looked up, variant S99N)
Eukaryotic translation …: MNNKFDALKDDDSGDHDQNEENSTQKDGEKEKTERDKNQSSSKRKAVVPGPAEHPLQYNYTFWYSRRTPGRPTSSQSYEQNIKQIGTFASVEQFWRFYNHMVRPGDLTGHSDFHLFKEGIKPMWEDDANKNGGKWIIRLRKGLASRCWENLILAMLGEQFMVGEEICGAVVSVRFQEDIISIWNKTASDQATTARIRDTLRRVLNLPPNTIMEYKTHTDSIKMPGRLGPQRLLFQNLWKPRLNVP
binding to endogenous GYF2 [6]: Binding of GYF2 was not affected by the S99N mutation

B8: 4EHP cap: 4EHP W124A; cap-binding pocket mutant (protein, UniProt O60573 1-245, looked up, variant W124A)
Eukaryotic translation …: MNNKFDALKDDDSGDHDQNEENSTQKDGEKEKTERDKNQSSSKRKAVVPGPAEHPLQYNYTFWYSRRTPGRPTSSQSYEQNIKQIGTFASVEQFWRFYSHMVRPGDLTGHSDFHLFKEGIKPMAEDDANKNGGKWIIRLRKGLASRCWENLILAMLGEQFMVGEEICGAVVSVRFQEDIISIWNKTASDQATTARIRDTLRRVLNLPPNTIMEYKTHTDSIKMPGRLGPQRLLFQNLWKPRLNVP
binding to endogenous GYF2 [6]: still binds to GYF1/2

Source: PMC5538437 (Genes & Development, 2017)
